Numbered stars: 1 amine (or outer) side, 2 acyl side, 3 side chain; on linkers, the order of the positions; unused ones are H or OH. Bridge positions count the residues as written; N and C are the ends. Square brackets hold non-standard residues; d marks the D form. Peptide text beside a SMILES is read from it. X1 = O=C(CC1(S[*:2])CCCCC1)[*:1]
Columns and labels:
Rattus norvegicus [1] = species: Rattus norvegicus; assay: Competitive antagonist activity on oxytocin contractile action in isolated rat uterus; type: functional; details: read-out: pA2 (converted)
Procedure, shortened: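 Uteri isolated from rats in natural estrus, bathed in Van Dyke-Hastings solution with 0.5 mM Mg2+. Isometric contractions to OT doses recorded by force-displacement transducer; response quantified as integrated area under peaks. Synthetic OT (450 units/mg) standard. pA2 by Schild method from at least four separate assays; mixed agonist/antagonist potencies approximated.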

Rattus norvegicus [2] = species: Rattus norvegicus; assay: Compound was evaluated for the competitive antagonism to Arginine vasopressin (AVP) in rat antidiuretic assay; type: functional, organism-based; details: Urine, read-out: pA2 (converted)
Procedure, shortened: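 Water-loaded rats under ethanol anesthesia; antidiuretic response to AVP standard. In vivo pA2 estimated by dividing the effective dose (molar level of antagonist halving the agonist response) by an estimated distribution volume of 67 mL/kg.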

SMILES	Kb (Rattus norvegicus [1])	Kb (Rattus norvegicus [2])
CC[C@H](C)[C@H](NC(=O)[C@@H](Cc1c[nH]c2ccccc12)NC(=O)CC12CC3CC(CC(C3)C1)C2)C(=O)N[C@@H](CCC(N)=O)C(=O)N[C@@H](CC(N)=O)C(=O)N[C@@H](Cc1c[nH]c2ccccc12)C(=O)N1CCC[C@H]1C(=O)N[C@@H](CCCN=C(N)N)C(=O)NCC(N)=O	302 nM	–
CC[C@H](C)[C@@H]1NC(=O)[C@@H](Cc2c[nH]c3ccccc23)NC(=O)CC2(CCCCC2)SSC[C@@H](C(=O)N2CCC[C@H]2C(=O)N[C@@H](CCCN=C(N)N)C(=O)NCC(N)=O)NC(=O)[C@H](CC(N)=O)NC(=O)[C@H](CCC(N)=O)NC1=O ([dW]IQNCPRG-NH2; linker N-5 via X1)	–	> 1260 nM
CC[C@H](C)[C@@H]1NC(=O)[C@@H](Cc2c[nH]c3ccccc23)NC(=O)CC2(CCCCC2)SSC[C@@H](C(=O)N2CCC[C@H]2C(=O)N[C@@H](CCCN=C(N)N)C(=O)N[C@@H](Cc2c[nH]c3ccccc23)C(N)=O)NC(=O)[C@H](CC(N)=O)NC(=O)[C@H](CCC(N)=O)NC1=O	9.33 nM	> 1000 nM
CC[C@H](C)[C@H](NC(=O)[C@@H](Cc1c[nH]c2ccccc12)NC(=O)[C@H](Cc1c[nH]c2ccccc12)NC(C)=O)C(=O)N[C@@H](CCC(N)=O)C(=O)N[C@@H](CC(N)=O)C(=O)N[C@H](C(=O)N1CCC[C@H]1C(=O)N[C@@H](CCCN=C(N)N)C(=O)NCC(N)=O)C(C)C	3720 nM	–
CC[C@H](C)[C@H](NC(=O)[C@@H](Cc1c[nH]c2ccccc12)NC(=O)CC12CC3CC(CC(C3)C1)C2)C(=O)N[C@@H](CCC(N)=O)C(=O)N[C@@H](CC(N)=O)C(=O)N[C@H](C(=O)N1CCC[C@H]1C(=O)N[C@@H](CCCN=C(N)N)C(=O)NCC(N)=O)C(C)C	4270 nM	–
CC[C@H](C)[C@@H]1NC(=O)[C@@H](Cc2c[nH]c3ccccc23)NC(=O)CC2(CCCCC2)SSC[C@@H](C(=O)N2CCC[C@H]2C(=O)N[C@@H](CCCN=C(N)N)C(=O)N[C@@H](Cc2cn(C=O)c3ccccc23)C(N)=O)NC(=O)[C@H](CC(N)=O)NC(=O)[C@H](CCC(N)=O)NC1=O	21.4 nM	–
CC[C@H](C)[C@@H]1NC(=O)[C@H](Cc2c[nH]c3ccccc23)NC(=O)CC2(CCCCC2)SSC[C@@H](C(=O)N2CCC[C@H]2C(=O)N[C@@H](CCCN=C(N)N)C(=O)NCC(N)=O)NC(=O)[C@H](CC(N)=O)NC(=O)[C@H](CCC(N)=O)NC1=O (WIQNCPRG-NH2; linker N-5 via X1)	316 nM	–
CC[C@H](C)[C@@H]1NC(=O)[C@@H](Cc2c[nH]c3ccccc23)NC(=O)CC2(CCCCC2)SSC[C@@H](C(=O)N2CCC[C@H]2C(=O)N[C@@H](Cc2c[nH]c3ccccc23)C(=O)NCC(N)=O)NC(=O)[C@H](CC(N)=O)NC(=O)[C@H](CCC(N)=O)NC1=O	6.03 nM	> 1000 nM
CC[C@H](C)[C@@H]1NC(=O)[C@@H](Cc2c[nH]c3ccccc23)NC(=O)CC2(CCCCC2)SSC[C@@H](C(=O)N2c3ccccc3C[C@H]2C(=O)N[C@@H](CCCN=C(N)N)C(=O)NCC(N)=O)NC(=O)[C@H](CC(N)=O)NC(=O)[C@H](CCC(N)=O)NC1=O	12 nM	–
CC[C@H](C)[C@@H]1NC(=O)[C@@H](Cc2c[nH]c3ccccc23)NC(=O)CC2(CCCCC2)SSC[C@@H](C(=O)N[C@@H](Cc2c[nH]c3ccccc23)C(=O)N[C@@H](CCCN=C(N)N)C(=O)NCC(N)=O)NC(=O)[C@H](CC(N)=O)NC(=O)[C@H](CCC(N)=O)NC1=O	8.71 nM	> 1580 nM

Source: ChEMBL document CHEMBL1125283, “Improvement in potency of an oxytocin antagonist after systematic substitutions with L-tryptophan” (J Med Chem, 1991)
